From article PMC4200025 (International Journal of Nanomedicine, 2014)

Tests used:
Assay type in all cases: in vivo
[1] = Organ dye content 24 hours after IV injection; conditions: mice
Procedure, shortened: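 ND4 Swiss Webster mice (25–30 g, n=3 per group) were anaesthetised with IP pentobarbital (40 mg/kg). They received 0.24 mg/kg dye (conjugate dosed by dye content) via the tail vein. At 24 h, organs were dissected, minced, homogenised and extracted in DMSO for 4 h, then centrifuged at 9,000 rpm for 15 min. Supernatant fluorescence was read against a DMSO calibration curve (785 nm excitation) and normalised to organ mass.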

[2] = Plasma dye concentration after IV injection; conditions: mice, 24 hours after IV injection
[3] = Two-compartment pharmacokinetic analysis of plasma data; conditions: ND4 Swiss Webster, mouse, iv, 0.24 mg/kg, distribution half-life, mice, IV 0.24 mg/kg dye, two-compartment model

- organ dye content, kidneys [1]: at background level
- organ dye content, lungs [1]: at background level
- overall recovered percentage of injected dose (plasma plus organs) [2]: 2.6%
- recovered percentage of injected dose in plasma [2]: 0.8%
- half-life [3]: ~3.06 min
Structure (SMILES): CC1(C)C(/C=C/C=C/C=C/C=C2\N(CCCCS(=O)(=O)O)c3ccc4ccccc4c3C2(C)C)=[N+](CCCCS(=O)(=O)[O-])c2ccc3ccccc3c21 [ICG, indocyanine green]
